The data set can be described thus: Toxicity liver stage against HepG2, at 10uM. On the set-up: test concentration 10 uM, cell line HepG2-A16-CD81EGFP. Type of data set: cell-based. The following applies: human, HepG2-A16-CD81EGFP cells; read-out: INHIBITION
An outline of the steps:
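Uninfected HepG2-A16-CD81EGFP cells, 3 × 10^3 per well, 1536-well, plated on prespotted compound at 10 μM final, parasite-free screening media added to match infected plates; puromycin 10 μM positive, DMSO 0.5% negative; run in parallel with 48 h PbLuc assay at 37 °C, 5% CO2; viability by CellTiter-Glo luminescence, normalized to controls.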

`COc1cccc(CC(C)NC(=O)NCc2ccn(C)c2)c1` (stereo unspecified): the cytotoxicity at 10 µM came to 0.166%.

For the compound `Cc1nnc(NC(=O)NC2CCOc3ccccc32)s1` (stereo unspecified), the cytotoxicity at 10 µM is -13.4%.

For the compound `CCC[C@@H]1CN(Cc2ccc(C(F)(F)F)nc2)C[C@H]1C(=O)O`, the cytotoxicity at 10 µM amounted to 0.425%.

As for `O=C(CC1CC1)N1CC[C@H]2[C@@H]1CCC(=O)N2c1cccnc1`, the cytotoxicity at 10 µM was 3.06%.

As to `COc1cccc(CC(=O)N2CCN(c3cccc(C)c3)C(C)C2)c1` (stereo unspecified), the cytotoxicity at 10 µM was determined as 8.63%.

Regarding `COCC1CN(C(=O)CC2=CCCCC2)Cc2nnn(CC3CC3)c21` (stereo unspecified), the cytotoxicity at 10 µM is -116%.

Consider `Cc1ccc(N2CCCC(Nc3nn4cc(C)nc4s3)C2)nn1` (stereo unspecified), for which the cytotoxicity at 10 µM was -5.78%.

Take `CCc1ccsc1CNC(=O)CNC(=O)C(C)(C)C`: the cytotoxicity at 10 µM is -4.08%.

`CCCc1noc(CCC(=O)N2CCCC(n3ccnc3C)C2)n1` (stereo unspecified): the cytotoxicity at 10 µM was -4.39%.

For `O=C1OCCN1CC(=O)N1C[C@@H]2CC[C@H]1CN(C(=O)c1cccnc1)C2`, the cytotoxicity at 10 µM worked out at 11.6%.

`Cc1cc(C(F)(F)F)nc(C2(C)CCCN2CC(N)=O)n1` (stereo unspecified): the cytotoxicity at 10 µM amounted to 6.62%.

`CCCNC(=O)NC(=O)CN(CC(C)O)c1ccccc1` (stereo unspecified): the cytotoxicity at 10 µM was -2.48%.

On to `NC(=O)C1CCN(S(=O)(=O)c2cnn(-c3ccccc3)c2)C1` (stereo unspecified), for which the cytotoxicity at 10 µM was 7.68%.

Take `Cc1n[nH]c(C2CN(CCCOc3cccc(Cl)c3)CCO2)n1` (stereo unspecified): the cytotoxicity at 10 µM is -5.57%.

Turning to `COc1ccc(S(=O)(=O)Cc2noc(CC(C)C)n2)cc1`, the cytotoxicity at 10 µM was found to be 5.52%.

Turning to `CC(=O)N1CCCCCC1C1CCN(Cc2nc(C(C)C)no2)CC1` (stereo unspecified), the cytotoxicity at 10 µM was determined as 6.27%.

For the compound `O=C([C@@H]1COC[C@H]2CN(c3ccncn3)C[C@H]21)N1CCCC1`, the cytotoxicity at 10 µM is -133%.

For `CC(NC(=O)NCCCN1CCCC1=O)c1ccc(Cl)s1` (stereo unspecified), the cytotoxicity at 10 µM was -8.28%.

Regarding `CC(C)(CNC1CCCN(Cc2ccccc2F)C1)CN1CCOCC1` (stereo unspecified), the cytotoxicity at 10 µM is 6.21%.

As for `c1cnnc(-c2noc(CCN3CCCO3)n2)c1`, the cytotoxicity at 10 µM was -3.61%.

With `CN(C)c1ncc(-c2ccncc2)c(CCNC(=O)C2CC2)n1`, the cytotoxicity at 10 µM was 0.05%.

In the case of `O=C(Cn1cnc2ccccc2c1=O)Nc1cc(C2CC2)n[nH]1`, the cytotoxicity at 10 µM amounted to 49.4%.

As to `Cc1ccn(CCNc2ncnc3c2CCN(c2cnccn2)CC3)n1`, the cytotoxicity at 10 µM is -1.81%.

On to `Cc1cnn(CC(C)NCc2ccc(OCc3cccnc3)cc2)c1` (stereo unspecified), for which the cytotoxicity at 10 µM is -1.07%.

Regarding `Cc1cc(C)n(CC2CCCCN2CC(=O)N(C)Cc2ccco2)n1` (stereo unspecified), the cytotoxicity at 10 µM is -9.75%.

On to `Cc1nn(C)c(Cl)c1C1CCCN1Cc1noc(C2CC2)n1` (stereo unspecified), for which the cytotoxicity at 10 µM was -1.64%.

As to `Cc1nc([C@@H]2C[C@@H]3CCN(C(=O)c4ccsc4)C[C@H]3O2)no1`, the cytotoxicity at 10 µM was -8.44%.

Consider `Cc1ncccc1CNCC1CCN(CCO)CC1`, for which the cytotoxicity at 10 µM is -22.5%.

As to `c1cnc(-c2nc(CN3CCn4c(nnc4C4CC4)C3)cs2)nc1`, the cytotoxicity at 10 µM is -6.93%.

For the compound `CC1CCN(C(=O)[C@H]2C[C@@H]3CCN(CC4CCOCC4)C[C@@H]3O2)CC1`, the cytotoxicity at 10 µM was 9.85%.

As to `Cc1nc(CN2CCCN(C(=O)c3cccnc3O)CC2)cs1`, the cytotoxicity at 10 µM is -8.51%.

As for `CN(C)C(=O)COC[C@@]12CCC[C@@H]1CN(C1CCC1)C2`, the cytotoxicity at 10 µM is -1.25%.

Regarding `NC(=O)CCC1CCCN(c2ccc3ccc(F)cc3n2)C1` (stereo unspecified), the cytotoxicity at 10 µM was -0.386%.

With `CC(C)(Oc1ccc(F)cc1)C(=O)NCc1ccco1`, the cytotoxicity at 10 µM was -9.19%.

`Cc1cnn(C2CN(CCOc3cccc(C#N)c3)C2)c1`: the cytotoxicity at 10 µM came to 5.62%.

Take `CC(=O)N1CCC2(CCN(C(=O)c3ccc(Cl)c(C(F)(F)F)c3)CC2)C1`: the cytotoxicity at 10 µM is -4.48%.

As to `CCc1ccc(NC(=O)C(C)Nc2cccc3c2OCCO3)cc1` (stereo unspecified), the cytotoxicity at 10 µM worked out at 0.788%.

Turning to `CC(NC(=O)c1ccnn1C)c1ccc(OCC2CC2)c(F)c1` (stereo unspecified), the cytotoxicity at 10 µM stood at 48.8%.

For the compound `COc1cc(N2CCC3(CCN(Cc4cccnc4)C3=O)C2)ncn1` (stereo unspecified), the cytotoxicity at 10 µM is -107%.

Consider `Cc1n[nH]c(C2CN(CC(=O)NCCc3ccc(F)cc3)CCO2)n1` (stereo unspecified), for which the cytotoxicity at 10 µM was -8.13%.

Take `Cc1n[nH]c(C)c1C1COCCN1C(=O)c1cc(Cl)c[nH]1` (stereo unspecified): the cytotoxicity at 10 µM is -4.12%.

Turning to `CCC(=O)N1CCC(Cc2nccnc2Nc2ccccn2)CC1`, the cytotoxicity at 10 µM came out at 5.82%.

On to `CCC(CC)N(Cc1ccc2c(c1)OCO2)C(=O)c1ccc(=O)n(C)c1`, for which the cytotoxicity at 10 µM worked out at 9.06%.

On to `Cc1cc(N(C)Cc2noc(C)n2)n2nc(C)c(C)c2n1`, for which the cytotoxicity at 10 µM stood at 14.4%.

As to `O=C1CO[C@H]2CN(Cc3c[nH]c4ccccc34)C[C@H]2N1`, the cytotoxicity at 10 µM stood at 1.61%.

As to `O=C(O)CCC(=O)Nc1nn(Cc2ccc(F)cc2)cc1Cl`, the cytotoxicity at 10 µM amounted to 13.8%.

Take `CC1=CC[C@@H]2CN(C(=O)c3ccc(-c4nc[nH]n4)cc3)C[C@@H]2C1`: the cytotoxicity at 10 µM amounted to 0.417%.

With `COCCNC(=O)C1(Cc2ccccc2-c2ccncc2)CCOCC1`, the cytotoxicity at 10 µM is -26.3%.

On to `NCCSc1nccc(-c2cnc(C3CC3)nc2-c2ccco2)n1`, for which the cytotoxicity at 10 µM is -7.19%.

As for `CNc1nc(CNC(=O)Nc2cccc(-c3ncc(C)o3)c2)cs1`, the cytotoxicity at 10 µM was -7.57%.

`CS(=O)(=O)N1C[C@H]2CC[C@@H](C1)N(C(=O)CCc1ccsc1)C2`: the cytotoxicity at 10 µM was 14.3%.

With `CCCC(=O)N(CCCN1CCOCC1)c1nc2c(Cl)cccc2s1`, the cytotoxicity at 10 µM is -12.8%.

On to `CC(C)(NS(C)(=O)=O)C(=O)NCc1cccc(Br)c1`, for which the cytotoxicity at 10 µM is -2.42%.

With `Cc1nc(C)c(CCNC(Cc2ccncc2)C(F)(F)F)s1` (stereo unspecified), the cytotoxicity at 10 µM was -4.96%.

With `Cc1nc(CN2CCN(C(=O)CCc3cccnc3)CC2)no1`, the cytotoxicity at 10 µM is -8.64%.

As for `c1ccc(-c2cccc(N3CCC(NCCc4cscn4)CC3)c2)cc1`, the cytotoxicity at 10 µM worked out at 3.58%.

In the case of `CCn1ncnc1C(C)Nc1cc(C2CCNCC2)nc(C)n1` (stereo unspecified), the cytotoxicity at 10 µM is -6.77%.

For the compound `Cc1ccc(CN(C)C(=O)CN2CCCC2c2cnn(C)c2)o1` (stereo unspecified), the cytotoxicity at 10 µM is -1.69%.

As to `O=C(Nc1ccc2ncsc2c1)N1CCCN([C@H]2COC[C@@H]2O)CC1`, the cytotoxicity at 10 µM was -53.6%.

Consider `Cc1nc(C2CCCN(C(=O)c3ccc(Cn4cccn4)o3)C2)no1` (stereo unspecified), for which the cytotoxicity at 10 µM was -6.38%.

On to `CN(C)c1nc2n(c(=O)n1)CCN2C(=O)Nc1ccc(Cl)cc1`, for which the cytotoxicity at 10 µM is 6.36%.

Turning to `CN(C)C(=O)c1ccn(COc2ccccc2Cl)n1`, the cytotoxicity at 10 µM came out at 6.91%.

Take `CNc1cc(C2CN(C(=O)c3cnn(C)c3)CCO2)nc(C)n1` (stereo unspecified): the cytotoxicity at 10 µM is -5.42%.

In the case of `Cc1cc(C(=O)Nc2cccn(Cc3ccc(F)cc3)c2=O)no1`, the cytotoxicity at 10 µM is 3.15%.

Consider `CNc1nc(C2CCCCN2C(=O)COC)nc2c1CN(C)CC2` (stereo unspecified), for which the cytotoxicity at 10 µM is -13.1%.

For the compound `COc1cccc(OC2CN(C(=O)c3sccc3C)C2)c1`, the cytotoxicity at 10 µM came to 2.3%.

As to `Cc1cccc(N2CCCC2c2nc(C)ncc2CN(C)C)n1` (stereo unspecified), the cytotoxicity at 10 µM was -2.17%.

For the compound `CC1CCN(C)c2ccccc2N1C(=O)c1ccnc(-n2cncn2)c1` (stereo unspecified), the cytotoxicity at 10 µM was 2.37%.

Turning to `O=C(NS(=O)(=O)Cc1ccon1)c1ccsc1`, the cytotoxicity at 10 µM is -14.2%.

As to `CC(=O)N1CCN(C(=O)NCc2ccccc2Cn2cncn2)CC1`, the cytotoxicity at 10 µM was determined as 0.0453%.

With `CCOCC(=O)N1CCC2(CC1)COCCN2CCOC`, the cytotoxicity at 10 µM amounted to 8.37%.

For the compound `Cc1ccc(CNC(=O)Cn2ncc3c2c(C)nn3C)cc1`, the cytotoxicity at 10 µM stood at 22.2%.

On to `Cc1c(Cl)c(C(=O)NN2CCOCC2)nn1C`, for which the cytotoxicity at 10 µM turned out to be 7.47%.

Regarding `CN1C[C@@H](C(=O)NC2CC2)[C@@]2(COc3ccc(F)cc3C2=O)C1`, the cytotoxicity at 10 µM was -26.5%.

For `COc1ccc(Br)c(C(=O)N2CCCC(c3nc(C)no3)C2)c1` (stereo unspecified), the cytotoxicity at 10 µM came to 7.08%.

In the case of `CN(Cc1ccc(C#N)cc1)C(=O)c1ccn(C)c(=O)c1`, the cytotoxicity at 10 µM is -2.81%.

On to `Cc1ccc(CN2CCNC(C(=O)NC3CC3)C2)cc1C` (stereo unspecified), for which the cytotoxicity at 10 µM was -3.41%.

As for `Cc1nc(CN2CC(=O)N(C)c3ccccc3C2=O)no1`, the cytotoxicity at 10 µM is -3.78%.

With `N#Cc1cccc(S(=O)(=O)CCN2CCOC2=O)c1`, the cytotoxicity at 10 µM was -2.32%.

On to `COCC1CC2(CCN(C(=O)C3CCSCC3)CC2)CO1` (stereo unspecified), for which the cytotoxicity at 10 µM was -8.93%.

In the case of `O=C(Cn1nc(-c2ccc(F)cc2)oc1=O)Nc1ccccc1`, the cytotoxicity at 10 µM stood at 0.967%.

As to `CC(=O)N1CCCC1c1ccc(C(=O)N2CCOCC2)s1` (stereo unspecified), the cytotoxicity at 10 µM turned out to be 6.92%.

Take `CC(C)c1cc(N(C)Cc2noc(C3CCCC3)n2)n2nccc2n1`: the cytotoxicity at 10 µM was -0.0395%.

Regarding `Cc1ccc(-c2nc(CN3CCc4cnc(C)nc4C3)no2)cc1`, the cytotoxicity at 10 µM was -5.12%.

Regarding `Cn1c(C(=O)NCC2(N)CCCC2)cc2ccccc21`, the cytotoxicity at 10 µM stood at 7.8%.

On to `CC(C)(C)OC(=O)N1CCN(c2cccnc2)CC1C(=O)O` (stereo unspecified), for which the cytotoxicity at 10 µM is -13.7%.

As for `OCCNc1nccc(-c2c[nH]nc2-c2ccco2)n1`, the cytotoxicity at 10 µM was -6.47%.

Turning to `Cc1cc2nc(CN(C)c3ccccc3)cc(=O)n2o1`, the cytotoxicity at 10 µM came out at 0.719%.

As to `Cc1cncc(C2CCCN(C(=O)c3ccc(C)[nH]c3=O)C2)n1` (stereo unspecified), the cytotoxicity at 10 µM worked out at 5.37%.

`Cc1ccc(-c2noc(C(O)CC(C)C)n2)nn1` (stereo unspecified): the cytotoxicity at 10 µM was -7.72%.

Regarding `COc1ccc(OC)c(CCNC(=O)NC(C)Cn2ccnc2)c1` (stereo unspecified), the cytotoxicity at 10 µM is -1.06%.

With `NC(=O)Cn1ccc(NC(=O)C2(c3ccc(F)cc3)CC2)n1`, the cytotoxicity at 10 µM was -2.82%.

On to `O=C(NCCNC1CCCCC1)c1cccs1`, for which the cytotoxicity at 10 µM is -12.7%.

Take `COC(=O)c1cccc(-c2c[nH]c(C)n2)c1`: the cytotoxicity at 10 µM was -0.734%.

For `CC(=O)N1CC[C@@H]2O[C@H](C(=O)Nc3nc(C)cs3)C[C@@H]21`, the cytotoxicity at 10 µM stood at 4.62%.

Consider `COc1ccc(Cl)cc1CN(C)C(=O)CN1C(=O)OC[C@@H]1C(C)C`, for which the cytotoxicity at 10 µM was -4.29%.

Values taken from ChEMBL document CHEMBL4513216, “Probing the Open Global Health Chemical Diversity Library for Multistage-Active Starting Points for Next-Generation Antimalarials” (ACS Infect Dis, 2020).
